Structures are written as SMILES. Several values for one entry are separate records, joined by “and”; a condition that tells them apart may be missing. Equal values may be shown once.

Series [1] is described as follows: Compound was evaluated for pharmacokinetic parameter, half life period (T1/2). In kind it is ADME, organism-based. Particulars: in vivo.
Series [2] can be described thus: Compound was evaluated for pharmacokinetic parameter, area under curve (AUC). The series is classed as ADME. Also on record: unit not given here.
The nature of series [3]: compound was evaluated for pharmacokinetic parameter, area under curve (AUC). The series is classed as ADME. Summed up:
(§1)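 Species-dependent dosing. Mice: 25 mg/kg po in 20% 0.1 N NaOH/80% 0.5% methylcellulose; values from a pool of five mice; plasma levels by HPLC. Rats: 10 mg/kg po by capsule or pH 7.4-buffered solution; average of two animals. Dogs: 10 mg/kg in saline (sodium salt) or pH 10-buffered 0.1 NaOH (free acid).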

Series [4] in a line: compound was evaluated for pharmacokinetic parameter, Tmax. In kind it is ADME, organism-based. Particulars: in vivo. Summed up: as §1
The nature of series [5]: Compound was evaluated for pharmacokinetic parameter, Tmax. The series is classed as ADME, organism-based. Particulars: in vivo.
Series [6] in a line: Toxicity measured in CEM cells in the absence of virus. The series is classed as cell-based. Particulars: human, CEM cells (CCRF-CEM); read-out: TC50 (the source's name).
Series [7] concerns Human immunodeficiency virus 1. In words: Antiviral activity in HIV infected CEM cells as effective concentration at which 50% of the cells are protected from cytopathic effect. The series is classed as functional, organism-based. Particulars: Human immunodeficiency virus 1, CCRF-CEM. The gist of the method: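 HIV-IIIB-infected human lymphocyte-derived CEM cells. EC50 is the drug concentration at which 50% of cells are protected from HIV cytopathic effects. Testing was done at Southern Research Institute.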
(In general: Protection from cytopathic effect is a common read-out in antiviral testing.)

Series [8] addresses Human immunodeficiency virus type 1 protease (Human immunodeficiency virus 1, UniProt Q72874). Nature of the series: HIV-1 protease inhibition. The gist of the method: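 Affinity-purified HIV-1 protease (1.5 nM final) with 40 µM peptide substrate His-Lys-Ala-Arg-Val-Leu-(p-NO2-Phe)-Glu-Ala-Nle-Ser-NH2 and 1.0% DMSO. Buffer: 80 mM MES, 160 mM NaCl, 1.0 mM DTT, 1.0 mM EDTA, 0.1% PEG 8000, pH 6.2. Incubated 60 min at 37 °C, then quenched with TFA (2% final). Products separated by reverse-phase HPLC and read at 220 nm. Percent control derived from % conversion with vs without inhibitor; IC50 then determined.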

Series [9] can be described thus: compound was evaluated for pharmacokinetic parameter, half life period (T1/2). Particulars: in vivo. In kind it is ADME, organism-based. Summed up: as §1
Series [10] in a line: Compound was evaluated for pharmacokinetic parameter, Cmax. In kind it is ADME, organism-based. Particulars: in vivo.
Series [11] is described as follows: Compound was evaluated for pharmacokinetic parameter, Cmax in rat at 10 mg/kg po. Particulars: in vivo.
Series [12] in a line: Bioavailability. The series is classed as ADME, organism-based. Particulars: eutheria, in vivo. The gist of the method: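 Dogs dosed at 10 mg/kg. Vehicle was either the sodium salt in normal saline or the free acid in 0.1 NaOH buffered to pH 10, depending on compound.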
A short description of series [13]: Compound was evaluated for pharmacokinetic parameter, Cmax in rat at 25 mg/kg po. In kind it is ADME, organism-based. Further details: dose 25 mg/kg, route oral. Particulars: in vivo.

As to `Cc1cc(SC2=C(O)OC(CCc3ccsc3)(C(C)C)CC2=O)c(C(C)(C)C)cc1CO` (stereo not drawn), the values for the half-life in series [1] and in series [9] were 210 min and 564 min, respectively. Moreover, the figures for the AUC in series [2] and in series [3] were 221 and 21 µg/h/mL, respectively. For the same compound, the Tmax in series [4] and in [5] was 30 min each time. Besides, in series [6], the CC50 was determined as 110000 nM. Moreover, the EC50 in [7] was 300 nM. The same compound had an IC50 in [8] of 0.17 nM. For the same compound, the Cmax amounted to 39.6 µM in series [10] and 11.2 µM in [11].

For the compound `Cc1cc(SC2=C(O)OC(CCc3nccs3)(C(C)C)CC2=O)c(C(C)(C)C)cc1CO` (stereo not drawn), the half-life was 198 min in [1] and 732 min in series [9]. Also, the AUC in series [2] amounted to 132; in series [3] it was 10000 ng·h/mL. Moreover, the Tmax was 15 min in series [4] and 30 min in series [5]. The CC50 in series [6] was determined as 216000 nM. The compound also came in with an EC50 in series [7] of 700 nM. In addition, in series [8], the IC50 was found to be 0.57 nM. Also, the Cmax was 33 µM in series [10] and 2.7 µM in series [11] (read-out: Cmax).

Consider `Cc1cc(SC2=C(O)O[C@](CCc3ccsc3)(C(C)C)CC2=O)c(C(C)(C)C)cc1CO`, for which, in [12], the bioavailability turned out to be 88%. In addition, the Cmax in [13] came to 14.7 µM. Further, the Tmax in series [4] came out at 30 min. In addition, in series [6], the CC50 was found to be 91000 nM. In addition, in series [7], a half-maximal response (EC50) required 120 nM. The midpoint of inhibition in series [8], the IC50, lay at 0.13 nM. The T1/2 in series [9] is 690 min and 324 min.

Consider `Cc1cc(SC2=C(O)OC(CCc3cccnc3)(C(C)C)CC2=O)c(C(C)(C)C)cc1CO` (stereo not drawn), for which the Tmax in [5] was found to be 30 min. Further, 0.94 nM corresponded to half-maximal inhibition in series [8] (IC50).

`Cc1cc(SC2=C(O)OC(CCc3scnc3C)(C(C)C)CC2=O)c(C(C)(C)C)cc1CO` (stereo not drawn): in [4], the Tmax turned out to be 15 min. The CC50 in [6] came out at 164000 nM. This compound came in with a 50% effective concentration (EC50) in series [7] of 370 nM. The compound also had a Cmax in [11] of 0.77 µM.

Compound `Cc1cc(SC2=C(O)OC(CCc3ccc(N)cc3)(C(C)C)CC2=O)c(C(C)(C)C)cc1CO` (racemic) had a half-life in series [1] of 132 min. In addition, in [2], the AUC was determined as 42. The Tmax in [5] was found to be 30 min. In series [6], the CC50 is above 100000 nM. Also, the EC50 in [7] was found to be 500 nM. Moreover, the IC50 in [8] was 0.43 nM. This compound also gave a Cmax in series [10] of 23 µM.

With `Cc1cc(SC2=C(O)O[C@](CCc3ccc(N)cc3)(C(C)C)CC2=O)c(C(C)(C)C)cc1CO`, the bioavailability in [12] was 33%. For the same compound, the half-life in series [1] is 132 min; in series [9] it was 222 min. For the same compound, the AUC in series [2] is 82. Besides, the Tmax in [4] and in series [5] was 30 min each time. Also, the CC50 in [6] worked out at 210000 nM. For the same compound, half-maximal inhibition in [8] (IC50) was put at 0.11 nM. This compound also displayed a Cmax in series [10] of 26.5 µM.

Consider `Cc1nc(CCC2(C(C)C)CC(=O)C(Sc3cc(C)c(CO)cc3C(C)(C)C)=C(O)O2)cs1` (stereo not drawn), for which the CC50 in series [6] stood at 210000 nM. The compound further had an EC50 in series [7] of 4500 nM. Besides, the IC50 in [8] is 13 nM.

The compound `Cc1cc(SC2=C(O)OC(CCc3ccoc3)(C(C)C)CC2=O)c(C(C)(C)C)cc1CO` (stereo not drawn) showed a half-life in series [1] of 336 min. In addition, the AUC in [2] is listed as 241. Moreover, the Tmax in series [5] amounted to 30 min. Besides, in [6], the CC50 worked out at 199000 nM. Moreover, in [7], the EC50 came to 1000 nM. The IC50 in series [8] was 0.34 nM. The compound further showed a Cmax in [10] of 54.4 µM.

Consider `Cc1cc(SC2=C(O)OC(CCc3ccsc3CO)(C(C)C)CC2=O)c(C(C)(C)C)cc1CO` (stereo not drawn), for which the CC50 in series [6] turned out to be 200000 nM. In [7], this compound gave an EC50 of 920 nM. In series [8], this compound displayed an IC50 of 14 nM.

In the case of `Cc1cc(SC2=C(O)OC(CCc3c[nH]cn3)(C(C)C)CC2=O)c(C(C)(C)C)cc1CO` (stereo not drawn), the CC50 in series [6] came out at 200000 nM. In series [7], this compound returned an EC50 of 89000 nM. In [8], it took 70 nM to reach half-maximal inhibition (IC50).

Regarding `Cc1cc(SC2=C(O)OC(CCc3nc4ccccc4s3)(C(C)C)CC2=O)c(C(C)(C)C)cc1CO` (stereo not drawn), the CC50 in [6] was found to be 62000 nM. In [7], this compound yielded an EC50 of 1500 nM. This compound returned an IC50 in series [8] of 1.4 nM.

As for `Cc1cc(SC2=C(O)OC(CCc3cscc3C)(C(C)C)CC2=O)c(C(C)(C)C)cc1CO` (stereo not drawn), in series [6], the CC50 was 51000 nM. Besides, in series [7], the EC50 came out at 260 nM. The same compound came in with an IC50 in [8] of 0.41 nM.

On to `Cc1csc(CCC2(C(C)C)CC(=O)C(Sc3cc(C)c(CO)cc3C(C)(C)C)=C(O)O2)n1` (stereo not drawn), for which the CC50 in series [6] was 171000 nM. The compound further registered an EC50 in [7] of 800 nM. Moreover, the IC50 in series [8] came to 0.45 nM.

Turning to `Cc1cc(SC2=C(O)OC(CCc3nc(C(C)C)cs3)(C(C)C)CC2=O)c(C(C)(C)C)cc1CO` (stereo not drawn), the CC50 in series [6] turned out to be 84000 nM. Further, the EC50 in series [7] stood at 33000 nM. Moreover, inhibition in [8] was half-maximal at 14 nM (IC50).

On to `Cc1cc(SC2=C(O)OC(CCc3cncs3)(C(C)C)CC2=O)c(C(C)(C)C)cc1CO` (stereo not drawn), for which the CC50 in series [6] is 229000 nM. This compound also yielded an EC50 in [7] of 1900 nM. Moreover, the IC50 in series [8] is 0.24 nM.

For the compound `Cc1cc(SC2=C(O)OC(CCc3csc(CO)c3)(C(C)C)CC2=O)c(C(C)(C)C)cc1CO` (stereo not drawn), in series [6], the CC50 was 210000 nM. For the same compound, the response in [7] was half-maximal at 18000 nM (EC50). The compound further had an IC50 in series [8] of 0.19 nM.

On to `CC(=O)Nc1nc(CCC2(C(C)C)CC(=O)C(Sc3cc(C)c(CO)cc3C(C)(C)C)=C(O)O2)cs1` (stereo not drawn), for which the CC50 in series [6] was determined as 210000 nM. The compound also returned an EC50 in series [7] of 23000 nM. The compound also returned an IC50 in [8] of 18 nM.

In general, half-life refers to the time in which the quantity being followed falls by half. As a reminder, the Tmax is the time at which the peak concentration occurs. As a reminder, the EC50 is the concentration needed to bring the measured effect to its halfway point. The IC50 is the concentration at which inhibition is half-maximal. What is called Cmax is the highest concentration seen after dosing. As a reminder, the bioavailability is the share of a dose that reaches the circulation, judged against a reference dose that is usually intravenous.

The values above are taken from ChEMBL document CHEMBL1134529, “4-Hydroxy-5,6-dihydropyrones as inhibitors of HIV protease: the effect of heterocyclic substituents at C-6 on antiviral potency and pharmacokinetic parameters” (J Med Chem, 2001).
